In publication PMC6018888 (Drug Design, Development and Therapy, 2018):

Key:
Assay type in all cases: in vivo, human
[1] = test system: healthy Japanese and non-Asian adult male subjects; test: Safety and tolerability assessment; conditions: for incidence of TEAEs: 10 mg dose level
Outline: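 Adverse events were assessed daily in all dosed subjects, graded by Rheumatology Common Toxicity Criteria v2.0, with relatedness judged by the investigator. Clinical laboratory samples were taken at screening, admission, days 2, 5, 7 and 13, and at follow-up. Supine vital signs and oral temperature were measured at set times. Physical examination and 12-lead ECG were done at screening and follow-up.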

[2] = Verinurad urinary pharmacokinetics; conditions: for CLR0–24 / fe0–24: Japanese subjects, geometric mean (95% CI)
[3] = Verinurad plasma pharmacokinetics, Phase I single and multiple dose study; conditions: for GMR AUC0–24 (day 6/day 1) / GMR AUC0–∞ (day 6/day 1) / GMR Cmax (day 6/day 1): fed (day 6) vs fasted (day 1)
Outline: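 Oral modified-release tablets were given once as a single dose on day 1 (fasted overnight ≥10 h) and day 6 (after a moderate-fat breakfast), then daily fed through day 12. Serial plasma was sampled to 72 h on days 1 and 12, to 24 h on day 6, and predose on days 8–11. Samples were stored at −70°C. Cmax and AUC0–24 came from noncompartmental analysis, with comparisons as geometric mean ratios.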

[4] = Japanese subjects, pooled verinurad (n=24)
[5] = Non-Asian subjects, pooled verinurad (n=6)
[6] = 2.5 mg single dose, fasted, day 1
[7] = 5 mg once daily multiple doses, fed, day 12
[8] = 5 mg single dose, fasted, day 1
[9] = 10 mg once daily multiple doses, fed, day 12
[10] = 10 mg single dose, fasted, day 1
[11] = 15 mg once daily multiple doses, fed, day 12
[12] = 15 mg single dose, fasted, day 1
[13] = Japanese subjects, 2.5 mg single dose
[14] = Japanese subjects, 5 mg single dose
[15] = Japanese subjects, 10 mg single dose

SMILES: CC(C)(Sc1ccncc1-c1ccc(C#N)c2ccccc12)C(=O)O [verinurad]
- AE possibly related to study drug, severe severity/life-threatening [1, 4]: 0 n (%) [events]
- Any AE, severe severity/life-threatening [1, 4]: 0 n (%) [events]
- SAEs [1, 4]: 0 n (%) [events]
- incidence of TEAEs ([1]; Japanese subjects): 2 n
- AE possibly related to study drug, moderate severity [1, 5]: 0 n (%) [events]
- AE possibly related to study drug, severe severity/life-threatening [1, 5]: 0 n (%) [events]
- Any AE, severe severity/life-threatening [1, 5]: 0 n (%) [events]
- SAEs [1, 5]: 0 n (%) [events]
- Subjects withdrawn due to AEs [1, 5]: 0 n (%) [events]
- serum chemistry, hematology, coagulation, urinalysis parameters ([1]; all subjects): No safety concerns were identified
- vital signs, 12-lead electrocardiograms, physical examinations ([1]; all subjects): No clinically significant findings
- deaths, serious AEs, significant AEs of interest ([1]; all subjects, during the study): No deaths, other serious AEs, or other significant AEs of interest were reported
- tolerability ([1]; healthy male Japanese and non-Asian subjects, single and multiple once-daily doses 2.5 to 15 mg): well tolerated
- incidence of TEAEs ([1]; non-Asian subjects): 2 n
- serum creatinine elevation ([1]; one subject, 3 days after a single 2.5 mg dose, resolved by day 14): 1.5 × baseline
- TEAE of moderate severity ([1]; one subject, day 13 following daily dosing with 10 mg, unlikely to be related): moderately severe muscle strain
- CLR0–24 [2, 6]: 16.1 (9.41–27.6) mL/min
- fe0–24 [2, 6]: 0.896 (0.620–1.29) %
- CLR0–24 ([2]; 2.5 mg single dose, fed, day 6): 15.7 (9.54–25.8) mL/min
- fe0–24 ([2]; 2.5 mg single dose, fed, day 6): 1.27 (0.659–2.47) %
- CLR0–24 [2, 7]: 17.0 (11.8–24.5) mL/min
- fe0–24 [2, 7]: 1.65 (0.959–2.84) %
- CLR0–24 [2, 8]: 16.4 (11.3–23.7) mL/min
- fe0–24 [2, 8]: 0.640 (0.279–1.47) %
- CLR0–24 ([2]; 5 mg single dose, fed, day 6): 15.1 (11.8–19.3) mL/min
- fe0–24 ([2]; 5 mg single dose, fed, day 6): 1.09 (0.730–1.64) %
- CLR0–24 [2, 9]: 17.0 (9.43–25.4) mL/min
- fe0–24 [2, 9]: 1.77 (1.38–2.25) %
- CLR0–24 [2, 10]: 13.1 (10.1–16.9) mL/min
- fe0–24 [2, 10]: 0.733 (0.558–0.964) %
- fe0–24 ([2]; 10 mg single dose, fed, day 6): 1.63 (1.24–2.16) %
- CLR0–24 [2, 11]: 16.0 (8.22–31.3) mL/min
- fe0–24 [2, 11]: 1.83 (1.23–2.73) %
- CLR0–24 [2, 12]: 9.30 (5.46–15.9) mL/min
- fe0–24 [2, 12]: 0.788 (0.424–1.45) %
- CLR0–24 ([2]; 15 mg single dose, fed, day 6): 12.0 (6.06–23.7) mL/min
- fe0–24 ([2]; 15 mg single dose, fed, day 6): 1.14 (0.907–1.45) %
- renal clearance GMR, Japanese vs non-Asian ([2]; multiple dosing, 90% CI 79.7–126): 100%
- fraction of drug excreted in urine GMR, Japanese vs non-Asian ([2]; multiple dosing, 90% CI 98.7–153): 123%
- renal clearance GMR, Japanese vs non-Asian ([2]; single dose, fasted, 90% CI 53.7–91.4): 70.0%
- fraction of drug excreted in urine GMR, Japanese vs non-Asian ([2]; single dose, fasted, 90% CI 70.9–124): 93.7%
- renal clearance GMR, Japanese vs non-Asian ([2]; single dose, fed, 90% CI 65.0–101): 80.9%
- fraction of drug excreted in urine GMR, Japanese vs non-Asian ([2]; single dose, fed, 90% CI 107–191): 143%
- AUC0–24 GMR, % (95% CI), Japanese/non-Asian ([3]; 10 mg multiple dose, fed): 123 (93.0–162) %
- AUC0–24 GMR, % (95% CI), Japanese/non-Asian, bodyweight normalized to 70 kg ([3]; 10 mg multiple dose, fed): 96.9 (77.4–121) %
- Cmax GMR, % (95% CI), Japanese/non-Asian ([3]; 10 mg multiple dose, fed): 138 (112–171) %
- Cmax GMR, % (95% CI), Japanese/non-Asian, bodyweight normalized to 70 kg ([3]; 10 mg multiple dose, fed): 109 (94.4–126) %
- AUC0–24 GMR, % (95% CI), Japanese/non-Asian ([3]; 10 mg single dose, fasted): 134 (111–161) %
- AUC0–24 GMR, % (95% CI), Japanese/non-Asian, bodyweight normalized to 70 kg ([3]; 10 mg single dose, fasted): 106 (84.5–132) %
- Cmax GMR, % (95% CI), Japanese/non-Asian ([3]; 10 mg single dose, fasted): 199 (167–237) %
- Cmax GMR, % (95% CI), Japanese/non-Asian, bodyweight normalized to 70 kg ([3]; 10 mg single dose, fasted): 157 (132–187) %
- AUC0–24 GMR, % (95% CI), Japanese/non-Asian ([3]; 10 mg single dose, fed): 176 (137–227) %
- AUC0–24 GMR, % (95% CI), Japanese/non-Asian, bodyweight normalized to 70 kg ([3]; 10 mg single dose, fed): 139 (114–170) %
- Cmax GMR, % (95% CI), Japanese/non-Asian ([3]; 10 mg single dose, fed): 142 (107–189) %
- Cmax GMR, % (95% CI), Japanese/non-Asian, bodyweight normalized to 70 kg ([3]; 10 mg single dose, fed): 112 (88.5–143) %
- GMR AUC0–24 (day 6/day 1) [3, 13]: 146 (101–211) %
- GMR AUC0–∞ (day 6/day 1) [3, 13]: 131 (82.9–208) %
- GMR Cmax (day 6/day 1) [3, 13]: 116 (105–128) %
- Rac, accumulation ratio (day 12/day 6), AUC0–24 ([3]; Japanese subjects, 2.5 mg, fed): 1.06 (0.672–1.68)
- Tmax ([3]; Japanese subjects, 5 mg once daily multiple doses, fed, day 12, median (range)): 4.00 (2.00–10.0) h
- GMR AUC0–24 (day 6/day 1) [3, 14]: 185 (121–283) %
- GMR AUC0–∞ (day 6/day 1) [3, 14]: 173 (108–278) %
- GMR Cmax (day 6/day 1) [3, 14]: 126 (89.1–179) %
- Rac, accumulation ratio (day 12/day 6), Cmax ([3]; Japanese subjects, 5 mg, fed): 1.24 (1.01–1.53)
- AUC0–24 ([3]; Japanese subjects, 10 mg single dose, fasted, day 1, geometric mean (95% CI)): 93.4 (74.2–118) ng·h/mL
- GMR AUC0–24 (day 6/day 1) [3, 15]: 209 (172–253) %
- GMR AUC0–∞ (day 6/day 1) [3, 15]: 197 (181–215) %
- GMR Cmax (day 6/day 1) [3, 15]: 99.7 (85.1–117) %
